Assay outcomes as filed in PubChem.
VIM-2 inh = inhibitors of Pseudomonas aeruginosa VIM-2 metallo-beta-lactamase | purified VIM-2, nitrocefin hydrolysis, epi-absorbance fluorescence | inhibition, % at 5.6 µM | 0.89% of 290,000 active | AID 1527;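 active means inhibition above the mean of all tested compounds plus 3 SD, cutoff set per screening run, cut at about 7.5% in these data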;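 further: red hydrolysis product quenches plate fluorescence so inhibitors raise well fluorescence; 0% = enzyme with DMSO and 100% = DMSO without enzyme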
IMP-1 inh-1 = inhibitors of Pseudomonas aeruginosa IMP-1 metallo-beta-lactamase. 0.45% of 290,000 active. inhibition, % at 5.6 µM. purified IMP-1, nitrocefin hydrolysis, epi-absorbance fluorescence;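 active means inhibition above the mean plus 3 SD of all compounds in the same screening run, cut at about 4.5% in these data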;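 further: 0% = IMP-1 with DMSO and 100% = DMSO wells lacking enzyme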
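Assay system: purified recombinant IMP-1 beta-lactamase. Input: IMP-1 0.2 nM before substrate addition. Buffer or medium: Zinc- and detergent-supplemented HEPES buffer, pH 7.1. Schedule: 25 °C, 15 min preincubation, 25 min reaction. Signal: Epi-absorbance fluorescence, 480 nm excitation, 530 nm emission. Evaluation: percent inhibition from optical density relative to buffer-blank wells.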
PvdQ inh = blocks Pseudomonas aeruginosa PvdQ acylase activity; purified PvdQ acylase, fluorescence plate reader; inhibition, % at 10 µM; 0.063% of 340,000 active; in the data active means inhibition above about 30%, passing the limit was not always enough;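 further: 0% = vehicle neutral wells and 100% = reference inhibitor wells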
RAD54 inh = blocks human RAD54 Holliday junction branch migration; 0.14% of 360,000 active; inhibition, % at 10.4 µM; Q92698; FAM/BHQ fluorescence;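 active means mean normalized replicate activity at least 40 and at least half of replicates scoring 40 or more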;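 further: 0% = median of neutral control wells and 100% = median of positive control wells; inhibitors cause a drop in the FAM fluorescence signal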
DNA FID counter = counter-screen for HCV NS3 helicase inhibitors: DNA intercalator displacement; DNA fluorescent intercalator displacement, fluorescence; inhibition, % at 7.9 µM; 0.17% of 290,000 active; in the data active means inhibition above about 37%;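 further: 0% = vehicle and 100% = reference compound; higher means more ethidium bromide displaced from hairpin DNA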
IMP-1 inh-2 = blocks IMP-1 metallo-beta-lactamase in VIM-2 selectivity screen; 1,300 tested, under 10 active; purified IMP-1, nitrocefin hydrolysis, epi-absorbance fluorescence; shares compounds with VIM-2 inh; inhibition, % at 5.6 µM; call rule not given here;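 further: 0% = enzyme with vehicle and 100% = vehicle without enzyme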
VIM-2 FRET ctr = VIM-2 FRET inhibition, artifact counter-screen; purified VIM-2, CCF2 FRET substrate hydrolysis; inhibition, % at 5.6 µM; 23% of 1,300 active; AID 1857; shares compounds with VIM-2 inh;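 active means inhibition above the mean of all tested compounds plus 3 SD, cut at about 19% in these data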;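 further: 0% = VIM-2 plus DMSO and 100% = no enzyme wells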
TEM-1 counter = blocks E. coli TEM-1 beta-lactamase in VIM-2 selectivity screen | shares compounds with VIM-2 inh | Purified TEM-1, nitrocefin hydrolysis, epi-absorbance fluorescence | inhibition, % at 5.6 µM | 3% of 1,300 active;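 active means inhibition above that campaign's mean inhibition plus 3 SD, cut at about 0.46% in these data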;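 further: 0% = TEM-1 with DMSO and 100% = TEM-1 with 100 µM potassium clavulanate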
Target sequence (P62593 whole entry, looked up): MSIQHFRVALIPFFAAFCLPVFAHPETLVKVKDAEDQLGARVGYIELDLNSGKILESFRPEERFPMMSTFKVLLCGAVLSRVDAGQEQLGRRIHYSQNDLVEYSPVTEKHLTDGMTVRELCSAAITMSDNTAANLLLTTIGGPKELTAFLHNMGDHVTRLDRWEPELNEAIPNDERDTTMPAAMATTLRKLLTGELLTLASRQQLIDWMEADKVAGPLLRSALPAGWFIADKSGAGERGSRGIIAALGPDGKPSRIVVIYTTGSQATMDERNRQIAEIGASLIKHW
VIM-2 confirm 2 = confirmation of P. aeruginosa VIM-2 metallo-beta-lactamase inhibitors | shares compounds with VIM-2 inh | purified VIM-2, nitrocefin hydrolysis, epi-absorbance | inhibition, % at 5.6 µM | 96% of 1,300 active | AID 2187;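 active means inhibition of the VIM-2 beta-lactamase enzyme above about 11% from the earlier first-round screen, limit read from the data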;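 further: 0% = VIM-2 with DMSO and 100% = buffer wells without enzyme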
The depositor's hits bear a star. Shown are actives, neighbours in structure and some others; about 1% of the full set was active somewhere.

`CCCCCCn1c(-c2cccs2)n[nH]c1=S` gave VIM-2 inh 72*, IMP-1 inh-1 -3, PvdQ inh -12, RAD54 inh -2, DNA FID counter -26, IMP-1 inh-2 -5, VIM-2 FRET ctr 83*, TEM-1 counter -11 and VIM-2 confirm 2 76*.
Cc1ccc(-c2nn3c(C)nnc3c3ccccc23)cc1S(=O)(=O)NCCN1CCOCC1 was read as VIM-2 inh 42*, IMP-1 inh-1 -3, PvdQ inh -7, RAD54 inh -11, DNA FID counter 1, IMP-1 inh-2 -3, VIM-2 FRET ctr 3, TEM-1 counter -3 and VIM-2 confirm 2 58*.
`CN1C(=O)c2cc(NC(=O)Nc3ccc(Cl)cc3)ccc2OC[C@H]2O[C@@H](CC(=O)O)CC[C@H]21` gave RAD54 inh -6.
For CC1=Nc2ccc(C)cc2/C1=C/c1c(N)n2nc(CC(=O)N3CCOCC3)sc2nc1=O the results were VIM-2 inh 12*, IMP-1 inh-1 -1, PvdQ inh -3, RAD54 inh -27, DNA FID counter -37, IMP-1 inh-2 -3, VIM-2 FRET ctr 22*, TEM-1 counter -9 and VIM-2 confirm 2 16*.
For CC(=O)N1[C@@H]2CN(S(=O)(=O)c3ccccc3C)c3ccccc3[C@@H]2[C@@H]1CO the results were RAD54 inh -13.
CCOC(=O)c1ccccc1N/C=C/C(=O)c1ccccc1 was read as VIM-2 inh 4, IMP-1 inh-1 1, PvdQ inh 7, RAD54 inh 5 and DNA FID counter -45.
`COCC(=O)Nc1nnc(SCC(=O)NCc2cccs2)s1` gave VIM-2 inh 22*, IMP-1 inh-1 -3, PvdQ inh -14, RAD54 inh -11, DNA FID counter -2, IMP-1 inh-2 -3, VIM-2 FRET ctr 53*, TEM-1 counter -3 and VIM-2 confirm 2 38*.
For CCOC(=O)N1CCN(CC(O)COCCC23CC4CC(CC(C4)C2)C3)CC1 (stereo not given) the results were VIM-2 inh -3, IMP-1 inh-1 2, PvdQ inh -5, RAD54 inh -17 and DNA FID counter -18.
CCOC(=O)c1cnc(-n2nc(C)cc2C)nc1N(C)C was read as VIM-2 inh 2, IMP-1 inh-1 -6, PvdQ inh -5, RAD54 inh 2 and DNA FID counter -11.
Screening C/C=C/c1cnc2c(c1)C(=O)N([C@@H](C)CO)C[C@H](C)[C@H](CN(C)S(=O)(=O)c1ccc(F)cc1)O2 returned RAD54 inh -5.
For O=C(O)c1ccccc1Sc1ncnc2sc3c(c12)CCC3 the results were VIM-2 inh 29*, IMP-1 inh-1 -2, PvdQ inh -21, RAD54 inh -3, DNA FID counter -8, IMP-1 inh-2 -4, VIM-2 FRET ctr 61*, TEM-1 counter -6 and VIM-2 confirm 2 37*.
CCC(=O)N[C@@H]1CC[C@@H](CC(=O)NCc2ccccc2OC)O[C@@H]1CO was read as RAD54 inh 0.
Screening O=C(NCc1nnc2c3ccccc3c(-c3ccccc3)nn12)c1ccc(Cl)cc1 returned VIM-2 inh 0, IMP-1 inh-1 -4, PvdQ inh -13 and DNA FID counter -3.
Screening Cn1c(C(=O)NCCN2CCc3ccccc3C2)cc2c(=O)n(C)c3ccccc3c21 returned VIM-2 inh 19*, IMP-1 inh-1 0, PvdQ inh -19, RAD54 inh 36, DNA FID counter 15, IMP-1 inh-2 -3, VIM-2 FRET ctr -1, TEM-1 counter -7 and VIM-2 confirm 2 28*.
`Cc1c(OCC(=O)NCc2ccccn2)ccc2c3c(c(=O)oc12)CCCC3` gave VIM-2 inh 17*, IMP-1 inh-1 -1, PvdQ inh -14, RAD54 inh -1, DNA FID counter -24, IMP-1 inh-2 -2, VIM-2 FRET ctr -3, TEM-1 counter -18 and VIM-2 confirm 2 26*.
For CCCCN(CC)CCNC(=O)c1cn(-c2ccc(Cl)cc2)c(=O)c2ccccc12 the results were VIM-2 inh 0, IMP-1 inh-1 -1, PvdQ inh -18, RAD54 inh 1 and DNA FID counter 12.
Screening CCCCN(CC)CCNC(=O)c1cc2c(=O)n(CC)c3ccccc3c2s1 returned VIM-2 inh 14*, IMP-1 inh-1 -2, PvdQ inh 3, RAD54 inh 14, DNA FID counter 19, IMP-1 inh-2 -3, VIM-2 FRET ctr -4, TEM-1 counter -5 and VIM-2 confirm 2 19*.
For CO[C@H]1CN(C)C(=O)c2ccc(NC(=O)c3cccc(Oc4ccccc4)c3)cc2OC[C@@H](C)NC[C@@H]1C the results were RAD54 inh 8.
For O=C(Nc1c(C(=O)N2CCOCC2)cnn1-c1ccccc1)c1ccccc1F the results were VIM-2 inh -2, IMP-1 inh-1 -3, PvdQ inh -8, RAD54 inh -3 and DNA FID counter -6.
`Cc1cc(OC(C)C(=O)NCCCn2ccnc2)c2c(C)cc(=O)oc2c1` (stereo not given) gave VIM-2 inh 28*, IMP-1 inh-1 -2, PvdQ inh -13, RAD54 inh 8, DNA FID counter -7, IMP-1 inh-2 -2, VIM-2 FRET ctr -4, TEM-1 counter -3 and VIM-2 confirm 2 39*.
For Cc1ccc(-c2nn3c(C)nnc3c3ccccc23)cc1S(=O)(=O)N(C)CCO the results were VIM-2 inh 21*, IMP-1 inh-1 -3, PvdQ inh -14, RAD54 inh 3, DNA FID counter -21, IMP-1 inh-2 -5, VIM-2 FRET ctr 1, TEM-1 counter -6 and VIM-2 confirm 2 32*.
Screening COc1cc2c(cc1OC)C(C)N(C(=O)c1nccnc1C(=O)O)CC2 (stereo not given) returned VIM-2 inh 20*, IMP-1 inh-1 -2, PvdQ inh -3, RAD54 inh -14, DNA FID counter 4, IMP-1 inh-2 -3, VIM-2 FRET ctr 43*, TEM-1 counter -6 and VIM-2 confirm 2 33*.
`Cc1cc2nc(N=C(N)N)nc(C)c2cc1C` gave VIM-2 inh 17*, IMP-1 inh-1 -2, PvdQ inh 13, RAD54 inh inconclusive, DNA FID counter 33, IMP-1 inh-2 -4, VIM-2 FRET ctr 0, TEM-1 counter -5 and VIM-2 confirm 2 26*.
For Cc1c(OC(C(=O)O)c2ccccc2)ccc2c1oc(=O)c1ccccc12 (stereo not given) the results were VIM-2 inh 3, IMP-1 inh-1 -2, PvdQ inh -8, RAD54 inh -11 and DNA FID counter -4.
